Activity calls are given as the source filed them. The rule behind the calls is not given here.
Tests used:
SiHa [1] = experiment: Antitumor activity against human SiHa cells xenografted in NOD/SCID BALB/c mouse assessed as tumor growth inhibition at 40 mg/kg, po administered for 21 days; assay type: functional, organism-based
[2] = biological target: Vascular endothelial growth factor receptor 2 (Homo sapiens, UniProt P35968); experiment: Inhibition of VEGFR2 in HUVEC cells assessed as reduction in STAT3 phosphorylation at 20 to 40 nM incubated for 48 hrs by Western blot analysis; assay type: cell-based
In short: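 HUVECs were maintained in 1640 medium with 10% FBS. They were treated with graded concentrations for 48 h, PBS-washed and lysed in RIPA buffer. Immunoblots were probed for total and phospho VEGFR2, STAT3, Akt, Erk1 and Src, each at 1:1000. β-actin served as loading control.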

SiHa [3] = experiment: Induction of cell cycle arrest in human SiHa cells assessed as accumulation in G2/M phase at 40 to 80 nM incubated for 36 hrs by propidium iodide staining based flow cytometry; assay type: functional
In short: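 Cells were treated with graded concentrations for 36 h, then fixed overnight in 70% ice-cold ethanol at 4°C and resuspended in PBS. Staining used 50 µg/ml PI plus 5 µg/ml RNase at 37°C for 30 min. DNA content was analysed by FACS to give G0/G1, S and G2/M fractions.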

HeLa = experiment: Induction of apoptosis in human HeLa cells assessed as decrease in Ki67 expression at 40 to 80 nM incubated for 48 hrs by Western blot analysis; assay type: functional, cell-based
In short: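 Cells were treated for 48 h, washed three times with PBS, and lysed in RIPA buffer. Immunoblots used anti-Rb, anti-phospho-Rb, anti-Ki67 and anti-Bcl-2 (each 1:1000), with β-actin as loading control.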

[4] = Tmax in Sprague-Dawley rat at 10 mg/kg, po by HPLC-MS analysis; assay type: ADME, organism-based; conditions: in vivo
[5] = biological target: Aurora kinase C (Homo sapiens) (UniProt Q9UQB9); experiment: Inhibition of recombinant human Aurora-C (35 to end residues) at 1 uM using AKRRRLSSLRA as substrate incubated for 40 mins in presence of [gamma-33P]-ATP by scintillation counting method relative to control
Sequence of Aurora kinase C (Homo sapiens) (Q9UQB9 whole entry): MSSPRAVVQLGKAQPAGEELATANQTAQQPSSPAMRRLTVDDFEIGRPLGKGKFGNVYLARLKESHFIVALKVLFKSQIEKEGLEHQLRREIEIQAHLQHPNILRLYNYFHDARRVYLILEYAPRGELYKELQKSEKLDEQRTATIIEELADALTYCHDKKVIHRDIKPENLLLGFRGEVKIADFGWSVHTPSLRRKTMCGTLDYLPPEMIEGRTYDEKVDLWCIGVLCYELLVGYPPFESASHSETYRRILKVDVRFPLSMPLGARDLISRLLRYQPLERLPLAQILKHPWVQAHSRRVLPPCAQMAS
In short: (§1)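 Kinase panel profiling at 1 μM performed by Eurofins KinaseProfiler; percent inhibition reported as mean of two independent experiments.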

[6] = biological target: Casein kinase I isoform gamma-2 (Homo sapiens) (UniProt P78368); experiment: Inhibition of recombinant human CK1gamma2 (18 to end residues) at 1 uM using KRRRALS(p)VAS as substrate incubated for 40 mins in presence of [gamma-33P]-ATP by scintillation counting method relative to control; in short: as §1
Sequence of Casein kinase I isoform gamma-2 (Homo sapiens) (P78368 whole entry, looked up, canonical isoform): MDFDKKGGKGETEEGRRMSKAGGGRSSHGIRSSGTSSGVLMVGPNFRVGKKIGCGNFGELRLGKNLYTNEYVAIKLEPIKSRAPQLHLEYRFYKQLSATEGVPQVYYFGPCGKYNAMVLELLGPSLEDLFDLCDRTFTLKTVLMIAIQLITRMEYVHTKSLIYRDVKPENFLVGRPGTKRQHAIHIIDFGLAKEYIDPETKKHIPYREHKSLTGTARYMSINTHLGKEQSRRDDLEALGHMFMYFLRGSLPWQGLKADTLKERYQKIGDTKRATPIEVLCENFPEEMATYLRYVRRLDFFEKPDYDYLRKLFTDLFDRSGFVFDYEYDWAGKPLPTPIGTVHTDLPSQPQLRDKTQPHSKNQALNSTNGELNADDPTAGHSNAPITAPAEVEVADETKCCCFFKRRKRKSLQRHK

[7] = biological target: Tyrosine-protein kinase Fes/Fps (Homo sapiens) (UniProt P07332); experiment: Inhibition of recombinant human FES (2 to end residues) at 1 uM using poly(Glu, Tyr) 4:1 as substrate incubated for 40 mins in presence of [gamma-33P]-ATP by scintillation counting method relative to control
Saccharomyces cerevisiae = experiment: Inhibition of recombinant fungi CK1 (2 to 298 residues) at 1 uM using KRRRALS(p)VAS as substrate incubated for 40 mins in presence of [gamma-33P]-ATP by scintillation counting method relative to control; in short: as §1
[8] = biological target: Death-associated protein kinase 2 (Homo sapiens) (UniProt Q9UIK4); experiment: Inhibition of recombinant full length human DAPK2 at 1 uM using calmodulin as substrate incubated for 40 mins in presence of [gamma-33P]-ATP by scintillation counting method relative to control; in short: as §1
Sequence of Death-associated protein kinase 2 (Homo sapiens) (Q9UIK4 whole entry, looked up, the tested form may be a part): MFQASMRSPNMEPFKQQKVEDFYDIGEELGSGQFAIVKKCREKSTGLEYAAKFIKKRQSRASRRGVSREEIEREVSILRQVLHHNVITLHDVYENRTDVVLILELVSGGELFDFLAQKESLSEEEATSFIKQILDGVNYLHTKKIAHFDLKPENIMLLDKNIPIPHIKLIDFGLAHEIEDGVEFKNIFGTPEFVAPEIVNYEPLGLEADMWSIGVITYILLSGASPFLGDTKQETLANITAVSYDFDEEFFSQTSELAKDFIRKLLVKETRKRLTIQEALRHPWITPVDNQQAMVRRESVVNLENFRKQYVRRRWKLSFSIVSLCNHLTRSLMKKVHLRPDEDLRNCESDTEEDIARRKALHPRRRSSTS

[9] = biological target: Ephrin type-A receptor 4 (Homo sapiens) (UniProt P54764); experiment: Inhibition of recombinant human EPhA4 (601 to 892 residues) at 1 uM using poly(Glu, Tyr) 4:1 as substrate incubated for 40 mins in presence of [gamma-33P]-ATP by scintillation counting method relative to control
[10] = biological target: Myosin light chain kinase 2, skeletal/cardiac muscle (Homo sapiens) (UniProt Q9H1R3); experiment: Inhibition of recombinant human full length MYLK2 at 1 uM using KKLNRTLSFAEPG as substrate incubated for 40 mins in presence of [gamma-33P]-ATP by scintillation counting method relative to control
Sequence of Myosin light chain kinase 2, skeletal/cardiac muscle (Homo sapiens) (Q9H1R3 whole entry, the tested form may be a part): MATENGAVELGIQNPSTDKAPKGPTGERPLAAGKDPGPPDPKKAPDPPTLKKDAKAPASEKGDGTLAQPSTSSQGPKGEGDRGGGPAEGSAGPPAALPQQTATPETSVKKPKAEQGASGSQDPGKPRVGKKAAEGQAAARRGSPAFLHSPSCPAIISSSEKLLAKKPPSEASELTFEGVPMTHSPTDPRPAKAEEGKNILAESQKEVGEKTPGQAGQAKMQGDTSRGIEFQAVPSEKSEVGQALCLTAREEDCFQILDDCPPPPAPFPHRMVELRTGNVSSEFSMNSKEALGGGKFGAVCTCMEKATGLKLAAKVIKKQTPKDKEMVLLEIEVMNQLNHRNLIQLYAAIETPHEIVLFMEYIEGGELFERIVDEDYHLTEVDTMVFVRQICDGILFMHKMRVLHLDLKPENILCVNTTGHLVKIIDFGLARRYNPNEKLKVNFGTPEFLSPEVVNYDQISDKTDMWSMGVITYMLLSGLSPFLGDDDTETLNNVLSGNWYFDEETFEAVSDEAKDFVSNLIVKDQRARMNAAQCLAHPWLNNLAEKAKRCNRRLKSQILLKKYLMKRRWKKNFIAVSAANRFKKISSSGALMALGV

[11] = biological target: Receptor-interacting serine/threonine-protein kinase 2 (Homo sapiens) (UniProt O43353); experiment: Inhibition of recombinant human RIPK2 (1 to 299 residues) at 1 uM using myelin basic protein as substrate incubated for 40 mins in presence of [gamma-33P]-ATP by scintillation counting method relative to control
Sequence of Receptor-interacting serine/threonine-protein kinase 2 (Homo sapiens) (O43353 whole entry, the tested form may be a part): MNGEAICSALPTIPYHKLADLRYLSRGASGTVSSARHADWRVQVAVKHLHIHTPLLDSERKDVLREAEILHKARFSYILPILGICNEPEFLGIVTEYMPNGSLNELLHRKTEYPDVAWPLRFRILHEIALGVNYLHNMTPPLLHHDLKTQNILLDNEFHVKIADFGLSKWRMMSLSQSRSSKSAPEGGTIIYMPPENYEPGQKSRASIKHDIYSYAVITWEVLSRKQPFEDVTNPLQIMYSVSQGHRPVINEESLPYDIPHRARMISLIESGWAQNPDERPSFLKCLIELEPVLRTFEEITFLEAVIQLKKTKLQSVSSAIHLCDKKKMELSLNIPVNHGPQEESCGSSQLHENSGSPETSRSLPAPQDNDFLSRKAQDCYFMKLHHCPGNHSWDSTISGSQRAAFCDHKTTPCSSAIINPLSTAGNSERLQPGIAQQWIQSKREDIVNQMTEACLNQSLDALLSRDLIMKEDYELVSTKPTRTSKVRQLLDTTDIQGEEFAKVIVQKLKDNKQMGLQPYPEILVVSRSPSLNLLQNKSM

[12] = biological target: Serine/threonine-protein kinase SIK1 (Homo sapiens) (UniProt P57059); experiment: Inhibition of recombinant human SIK (1 to 281 residues) at 1 uM using AMARAASAAALARRR as substrate incubated for 40 mins in presence of [gamma-33P]-ATP by scintillation counting method relative to control
[13] = biological target: Serine/threonine-protein kinase SIK2 (Homo sapiens) (UniProt Q9H0K1); experiment: Inhibition of recombinant human SIK2 (1 to 276 residues) at 1 uM using KKKVSRSGLYRSPSMPENLNRPR as substrate incubated for 40 mins in presence of [gamma-33P]-ATP by scintillation counting method relative to control
Sequence of Serine/threonine-protein kinase SIK2 (Homo sapiens) (Q9H0K1 whole entry, looked up, the tested form may be a part): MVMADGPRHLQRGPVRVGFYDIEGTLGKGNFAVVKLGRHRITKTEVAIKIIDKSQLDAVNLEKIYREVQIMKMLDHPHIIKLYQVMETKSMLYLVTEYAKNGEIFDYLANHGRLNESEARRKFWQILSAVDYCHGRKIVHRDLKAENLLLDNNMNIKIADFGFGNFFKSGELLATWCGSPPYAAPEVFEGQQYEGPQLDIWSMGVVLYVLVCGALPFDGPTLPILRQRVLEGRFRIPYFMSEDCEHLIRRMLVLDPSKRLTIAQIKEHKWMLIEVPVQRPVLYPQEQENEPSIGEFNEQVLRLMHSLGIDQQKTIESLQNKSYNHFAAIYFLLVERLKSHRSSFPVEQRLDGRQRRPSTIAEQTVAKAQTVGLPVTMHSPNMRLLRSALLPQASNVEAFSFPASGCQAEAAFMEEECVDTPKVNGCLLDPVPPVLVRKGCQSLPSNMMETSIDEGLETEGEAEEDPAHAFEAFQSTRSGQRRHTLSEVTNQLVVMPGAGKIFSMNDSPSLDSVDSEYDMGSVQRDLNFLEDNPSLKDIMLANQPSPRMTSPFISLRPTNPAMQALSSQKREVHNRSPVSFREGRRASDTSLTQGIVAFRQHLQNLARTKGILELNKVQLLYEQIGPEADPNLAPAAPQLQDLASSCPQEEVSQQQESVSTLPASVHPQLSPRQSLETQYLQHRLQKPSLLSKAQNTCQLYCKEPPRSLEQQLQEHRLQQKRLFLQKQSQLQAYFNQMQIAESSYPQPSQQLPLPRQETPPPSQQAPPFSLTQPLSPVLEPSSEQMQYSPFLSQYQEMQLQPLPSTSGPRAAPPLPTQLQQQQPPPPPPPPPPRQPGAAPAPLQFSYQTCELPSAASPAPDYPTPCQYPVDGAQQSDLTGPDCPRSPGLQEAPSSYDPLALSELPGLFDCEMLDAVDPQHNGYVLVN

[14] = biological target: Serine/threonine-protein kinase TAO3 (Homo sapiens) (UniProt Q9H2K8); experiment: Inhibition of recombinant human TAO3 (1 to 411 residues) at 1 uM using myelin basic protein as substrate incubated for 40 mins in presence of [gamma-33P]-ATP by scintillation counting method relative to control
[15] = biological target: Wee1-like protein kinase 2 (Homo sapiens) (UniProt P0C1S8); experiment: Inhibition of recombinant human full length WEE1B at 1 uM using LSNLYHQGKFLQTFCGSPLYRRR as substrate incubated for 40 mins in presence of [gamma-33P]-ATP by scintillation counting method relative to control
Sequence of Wee1-like protein kinase 2 (Homo sapiens) (P0C1S8 whole entry, looked up): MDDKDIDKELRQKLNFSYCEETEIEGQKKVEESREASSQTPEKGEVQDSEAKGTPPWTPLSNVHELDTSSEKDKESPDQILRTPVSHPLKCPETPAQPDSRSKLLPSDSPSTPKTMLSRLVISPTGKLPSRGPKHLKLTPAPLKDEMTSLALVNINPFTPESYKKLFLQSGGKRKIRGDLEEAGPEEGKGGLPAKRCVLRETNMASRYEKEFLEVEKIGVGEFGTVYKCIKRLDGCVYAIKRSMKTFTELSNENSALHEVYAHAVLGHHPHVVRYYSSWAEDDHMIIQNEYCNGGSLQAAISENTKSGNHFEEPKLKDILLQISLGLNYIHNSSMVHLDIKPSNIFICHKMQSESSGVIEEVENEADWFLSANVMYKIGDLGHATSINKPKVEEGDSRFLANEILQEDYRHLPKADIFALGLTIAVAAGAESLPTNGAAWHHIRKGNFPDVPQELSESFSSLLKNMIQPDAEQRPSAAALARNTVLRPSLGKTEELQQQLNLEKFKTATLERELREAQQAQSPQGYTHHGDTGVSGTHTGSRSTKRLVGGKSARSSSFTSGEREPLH
In short: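 Single-point inhibition at 1 uM measured in a commercial kinase profiling panel (KinaseProfiler); each value is the mean of two independent experiments.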

[16] = biological target: PI3-kinase p110-delta/p85-alpha (Homo sapiens) (UniProt P27986+O00329); experiment: Inhibition of recombinant human full length PI3K p110delta/p85alpha at 1 uM using phosphatidylinositol-4, 5-bisphosphate as substrate incubated for 40 mins in presence of [gamma-33P]-ATP by scintillation counting method relative to control; assay type: protein-complex assay
[17] = biological target: Phosphatidylinositol 4,5-bisphosphate 3-kinase catalytic subunit gamma isoform (Homo sapiens) (UniProt P48736); experiment: Inhibition of recombinant human full length PI3K p120gamma at 1 uM using phosphatidylinositol-4, 5-bisphosphate as substrate incubated for 40 mins in presence of [gamma-33P]-ATP by scintillation counting method relative to control
Sequence of Phosphatidylinositol 4,5-bisphosphate 3-kinase catalytic subunit gamma isoform (Homo sapiens) (P48736 whole entry, looked up, canonical isoform): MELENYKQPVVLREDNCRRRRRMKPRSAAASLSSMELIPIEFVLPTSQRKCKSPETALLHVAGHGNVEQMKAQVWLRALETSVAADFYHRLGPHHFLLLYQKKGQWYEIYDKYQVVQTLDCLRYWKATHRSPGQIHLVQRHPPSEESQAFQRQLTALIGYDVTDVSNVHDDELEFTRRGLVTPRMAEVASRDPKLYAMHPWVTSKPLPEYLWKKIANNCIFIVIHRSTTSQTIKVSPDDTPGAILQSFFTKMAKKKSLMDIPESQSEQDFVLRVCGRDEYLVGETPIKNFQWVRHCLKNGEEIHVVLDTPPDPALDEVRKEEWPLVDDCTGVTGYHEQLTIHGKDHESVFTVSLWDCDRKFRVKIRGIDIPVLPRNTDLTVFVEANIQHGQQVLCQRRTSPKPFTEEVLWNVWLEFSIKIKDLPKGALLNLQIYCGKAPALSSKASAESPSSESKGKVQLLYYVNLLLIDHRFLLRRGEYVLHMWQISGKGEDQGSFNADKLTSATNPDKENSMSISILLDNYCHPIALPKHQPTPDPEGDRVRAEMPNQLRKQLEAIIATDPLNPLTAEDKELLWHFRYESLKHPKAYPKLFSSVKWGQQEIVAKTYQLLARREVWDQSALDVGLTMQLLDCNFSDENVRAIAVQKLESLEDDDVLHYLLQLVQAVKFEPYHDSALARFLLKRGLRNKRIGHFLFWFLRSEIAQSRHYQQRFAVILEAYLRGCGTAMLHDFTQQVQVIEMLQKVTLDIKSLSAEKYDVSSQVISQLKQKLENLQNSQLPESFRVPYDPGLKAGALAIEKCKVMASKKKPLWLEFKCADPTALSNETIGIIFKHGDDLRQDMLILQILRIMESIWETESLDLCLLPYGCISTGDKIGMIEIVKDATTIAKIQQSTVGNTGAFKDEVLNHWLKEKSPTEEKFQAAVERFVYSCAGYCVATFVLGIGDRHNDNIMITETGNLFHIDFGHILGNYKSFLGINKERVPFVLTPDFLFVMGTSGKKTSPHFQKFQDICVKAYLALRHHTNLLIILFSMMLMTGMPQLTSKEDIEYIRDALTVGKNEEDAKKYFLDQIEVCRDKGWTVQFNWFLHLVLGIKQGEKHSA

T47D = experiment: Induction of apoptosis in human T47D cells assessed as decrease in Bcl2 expression at 20 to 40 nM incubated for 48 hrs by Western blot analysis; assay type: functional, cell-based
In short: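 Cancer cells were exposed to graded concentrations for 48 h, washed three times in PBS and lysed in RIPA buffer. Immunoblots were probed with anti-Rb, anti-phospho-Rb, anti-Ki67 and anti-Bcl-2, each at 1:1000. β-actin served as loading control.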

[18] = Toxicity in BALB/c mouse assessed as effect on blood parameter by measuring MCH at 40 mg/kg, po administered once two days for 4 times by hematology analyzer; conditions: in vivo

COc1cc2nccc(Oc3ccc(NC(=O)C4(C(=O)Nc5ccc(F)cc5)CC4)cc3)c2cc1OC [CABOZANTINIB]
TGI (SiHa [1]): Active

Cc1ccc(NC(=O)C2(C(=O)Nc3ccc(Nc4ncc(F)c(-c5cc(F)c6nc(C)n(C(C)C)c6c5)n4)cc3)CC2)cc1
inhibition [2]: Active | Activity (SiHa [3]): Active | Activity (HeLa): Active | Tmax [4]: 2 h | inhibition [5]: 9% | inhibition [6]: 49% | inhibition [7]: 89% | inhibition (Saccharomyces cerevisiae): 48% | inhibition [8]: 10% | inhibition [9]: 28% | inhibition [10]: 30% | inhibition [11]: 46% | inhibition [12]: 21% | inhibition [13]: 43% | inhibition [14]: 2% | inhibition [15]: 0% | inhibition [16]: 12% | inhibition [17]: 14% | Activity (T47D): Active | Activity [18]: Non-Toxic

— ChEMBL document CHEMBL4406821, “Novel dual inhibitors targeting CDK4 and VEGFR2 synergistically suppressed cancer progression and angiogenesis” (Eur J Med Chem, 2019)
